Assay results pooled from the literature.
Sample: plasma

`CNCCN(C)c1cc(C#N)cc(CCc2cc(C)cc(N)n2)c1` has a Vd of 14.8 L/kg (male BALB/c mouse; intravenous; 2 mg/kg).
The Vd of `CCc1cc(C(=O)NC)c2nccc(N3CCc4c(cc(Cn5ccnc5)cc4-c4cn(C)nc4C(F)(F)F)C3=O)c2c1` is reported as 0.4 L/kg (male CD-1 mouse; intravenous; 3 mg/kg).
The Vd of `COc1cc(C2Oc3cc([C@H]4Oc5cc(O)cc(O)c5C(=O)[C@@H]4O)ccc3OC2CO)ccc1O` (stereo partly shown) is reported as 2.51 L/kg (male CD-1 mouse; intravenous; 2 mg/kg).
For `COc1nc(-c2cc(C)c(N[C@@H](C)c3cc(F)cc(F)c3)nn2)ccc1-n1cnc(C)c1`, the Vd was 2.1 L/kg (male CD-1 mouse; intravenous; 1 mg/kg; single dose).
For `COc1ccc2nccc(N3CCc4c(cc(Cn5ccnc5)cc4-c4cn(C)nc4C(F)(F)F)C3=O)c2c1`, the Vd was 1 L/kg (male CD-1 mouse; intravenous; 3 mg/kg).
`COc1ccc(C(O)COc2ccc(-c3csc(-c4ccc(OCC(O)c5ccc(OC)c(OC)c5)cc4)n3)cc2)cc1OC` (stereo not shown) gave a Vd of 1.5 L/kg (C57BL/6 mouse; intravenous; 3 mg/kg).
The Vd of `CC[C@H](C)[C@@H]1NC(=O)[C@@](C)(NC(=O)[C@H](CCCNC(=N)N)NC(=O)[C@H](CC(C)C)NC(=O)[C@@H](NC(=O)[C@H](CCC(N)=O)NC(=O)[C@H](CC(C)C)NC(C)=O)[C@@H](C)O)CCCC=CCCC[C@@](C)(C(=O)N[C@@H](CC(C)C)C(=O)N[C@@H](Cc2ccc3ccccc3c2)C(N)=O)NC(=O)[C@H](CCCNC(=N)N)NC(=O)[C@H](CCC(N)=O)NC1=O` is reported as 0.0788 L/kg (male BALB/c mouse; intravenous; 10 mg/kg).
`CC(C)(C)c1ccc(O)c(CN(Cc2cc(C(C)(C)C)ccc2O)C2CCC(NC(N)=O)CC2)c1` (stereo not shown) gave a Vd of 2.4 L (male C57BL/6 mouse; intraperitoneal; 5 mg/kg; single dose).
For `CCc1cc(OC)c2nccc(N3CCc4c(cc(Cn5ccnc5)cc4-c4cn(C)nc4C(F)(F)F)C3=O)c2c1`, the Vd was 0.7 L/kg (male CD-1 mouse; intravenous; 3 mg/kg).
With `CN1CCC(c2ccccc2CC(C)(C)Nc2nc(N3CCOCC3)nc(-n3c(C(F)F)nc4ccccc43)n2)CC1` the Vd was 5.61 L/kg (mouse; intravenous; 10 mg/kg; single dose).
